# Screening results: PubChem, several laboratories
# CHOP inhibitor: inhibitors of CHOP induction in ER stress response | CHO-K1 CHOP-promoter luciferase, tunicamycin-induced, 15-18 h | inhibition, % at 10 µM | hit rate 3.8% among 220,000 | AID 2732;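 active means compounds that reduced the stress-induced luciferase reporter signal by more than about 70% of percent inhibition, limit read from the data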;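 further: 0% = tunicamycin plus vehicle and 100% = wells without tunicamycin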
# L major viab: reduces viability of Leishmania major promastigotes; AID 1063; inhibition, % at 10 µM; resazurin fluorescence viability; hit rate 9% among 200,000; in the data active means inhibition above about 50%;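 further: promastigotes grown with compound for 44 hours at 28 °C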
# T cruzi repl: T. cruzi replication inhibition; T. cruzi beta-gal in NIH3T3, luminescence, 90 h; inhibition, % (test concentration not listed); hit rate 1.4% among 300,000;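 active means mean inhibition across valid replicates above about 55%, limit read from the data; inconclusive means mean below that limit but half or more replicates reach it; inactive means mean below it, under half of replicates reach it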;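 further: signal also drops with host cell toxicity which is not excluded here; 0% = plate median of DMSO wells and 100% = zero luminescence signal; higher percent means less beta-gal luminescence so fewer parasites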
#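 Material: NIH/3T3 host cells with β-galactosidase reporter T. cruzi; Input: 5,000 host fibroblasts per well; Medium: DMEM, 2% fetal bovine serum; Compound: 50 nL DMSO compound solution per well; Schedule: 3 h host attachment, then at least 90 h co-culture; Detection: luminescent β-galactosidase signal after 60 min lysis.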
# UPR CHOP act: activators of apoptotic arm of unfolded protein response (CHOP) | CHO-CHOP luciferase reporter, UPR activation, luminescence; percent of tunicamycin response over DMSO baseline | activation, % at 10 µM | hit rate 0.34% among 330,000;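 active means at 10 µM dose, activation of 40% or more, normalized to positive control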;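 further: 100% = tunicamycin at 10 µg/mL and 0% = DMSO alone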
#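 measured by = luciferase luminescence | assay system = CHO-CHOP cells, stable luciferase reporter of PERK-eIF2a-CHOP signalling | amount = 500 reporter cells seeded per well | timing = 6 h compound exposure at 37 °C after overnight seeding | controls = positive tunicamycin 10 µg/mL, negative DMSO alone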
# UPR XBP1 act: activators of adaptive arm of unfolded protein response (XBP1); CHO-XBP1 luciferase reporter, IRE1-XBP1 UPR activation, luminescence; percent of tunicamycin response, DMSO as zero; activation, % at 20 µM; hit rate 0.33% among 330,000;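 active means versus positive control, 20 µM dose yields 30% or more activation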;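 further: 100% = tunicamycin at 10 µg/mL and 0% = DMSO only wells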
#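 assay system = CHO-XBP1 luciferase reporter cells | amount = 1000 cells/well | buffer or medium = F12 plus 10% FBS | compound dosing = single point, 20 µM final compound, 1% DMSO | incubation = 16-18 h cell attachment at 37 °C, then 6 h compound exposure | detection = Steady-Glo luminescence read | controls = tunicamycin 10 µg/mL and vehicle-only wells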
# Dynein cargo inh: dynein cargo transport inhibition; 3617.4 mouse cells, GR-EGFP nuclear translocation imaging; test concentration mostly 20 µM; stimulated with dexamethasone, 1 µM; stronger effect = lower value; z-score, hits read low; hit rate 0.47% among 220,000;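 active means plate z-score of nuclear minus cytoplasmic receptor signal below a set negative limit, without overly bright fluorescence or cell loss, cut at about -3.5 in these data, passing the limit was not always enough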;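 further: z-score of nuclear minus cytoplasmic ring GR-EGFP intensity difference per well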
#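 Buffer or medium: tet-free, stripped-serum medium; Also added: dexamethasone, 1.0 µM final; Technique: high-content fluorescence imaging after fixation; Times: 48 h induction, 1 h compound, 30 min dex at 37 °C; Read-out: per-cell GR-EGFP intensity, nucleus versus surrounding cytoplasmic ring, well-averaged.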
# L major 1uM: inhibitors of Leishmania major promastigote growth, repeat at 1 uM; shares compounds with L major viab; inhibition, % at 1 µM; hit rate 13% among 1,100; L. major promastigote growth, resazurin fluorescence, 48 h; AID 1258;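 active means inhibition above about 50% in both repeat tests, limit read from the data; inconclusive means one repeat under the set limit, the other over it; inactive means both repeats under the set limit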
# Dynein inh conf: dynein cargo transport inhibition, confirmation; AID 463116; hit rate 69% among 1,000; shares compounds with Dynein cargo inh; calls only at 20 µM; 3617.4 GR-EGFP nuclear translocation imaging, dexamethasone-induced;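 active means inhibition of receptor movement into the nucleus at or above a set limit in both runs, with normal cell brightness and cell count; inconclusive means limit reached in only one run, brightness and count normal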;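 further: dexamethasone at 1 µM final in well for 30 min; nuclear minus cytoplasmic GR-EGFP mean intensity difference in channel 2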
# CHOP inh conf: confirmation of CHOP induction inhibitors; shares compounds with CHOP inhibitor; CHO-CHOP promoter luciferase reporter, tunicamycin-induced, luminescence; inhibition, % at 10 µM; hit rate 45% among 2,100;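 active means mean of three repeat readings of reporter signal inhibition above a set limit, cut at about 70% in these data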;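 further: 0% = tunicamycin plus vehicle and 100% = wells lacking tunicamycin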
# Starred values were filed as active, the others as inactive; i = inactive; ? = inconclusive; . = not tested or not shown; + = active, no number. Only a selection was taken, and hits are over-represented in it overall.
SMILES,CHOP inhibitor,L major viab,T cruzi repl,UPR CHOP act,UPR XBP1 act,Dynein cargo inh,Dynein inh conf,others
CCN(CC)c1ccc(/C=N/c2sc3c(c2C#N)C2CCN3CC2)c(O)c1,51.4,13.9,.,.,.,-3.73,+,
COc1ccc(OC)c(N2C(=O)NC(=O)/C(=C/c3ccc([N+](=O)[O-])s3)C2=O)c1,-69.9,96.8*,64.7*,0.6,-2.1,-5.34*,+,
Cc1nn(Cc2ccccc2)c(C)c1C=C1C(=O)NC(=S)NC1=O,1.1,59.7*,-2.0,6.6,-2.5,-4.68*,i,
CC(C)CCN1CCN(Cc2c(F)cccc2Cl)CC1CCO (centres undefined),13.7,47.3,2.2,-2.0,0.4,0.366,.,
COc1cccc(C2CC3C(=O)C=CC2N3Cc2ccccc2)c1 (centres undefined),-37.2,99.1*,4.6,1.6,3.8,-3.78*,+,
Cc1cc([N+](=O)[O-])c2ccccc2[n+]1[O-],104.3*,.,78.8*,-4.1,-6.1,-4.55*,+,
CC1(C)C[C@H]2C=C(C=O)[C@]3(C=O)C[C@]3(C)[C@H]2C1,109.2*,83.6*,?,-9.2,-8.7,-5.09,+,L major 1uM=-8.2;CHOP inh conf=127.6*
c1ccc(CCNCc2cccs2)cc1,.,.,19.9,0.2,-4.8,.,.,
COc1cc(C(=O)OC2C[C@H]3CC[C@@H](C2)N3)ccc1O (some centres undefined),.,.,-0.3,-0.2,-5.6,.,.,
Cc1cc(OCC(=O)NCc2ccncc2)c2c3c(c(=O)oc2c1)CCCC3,.,.,21.3,1.8,-1.9,.,.,
CC(C)(C)c1ccc(C(=O)C2CCCN(C3CCC3)C2)cc1 (centres undefined),-11.5,93.1*,27.8,1.3,-3.5,1.41,.,L major 1uM=80.4*
Cc1ccccc1NC1(C#N)CCCCC1,-1.4,-5.2,-4.7,-0.6,-0.9,1.12,.,
CN1/C(=C\C=C\C2=[N+](C)c3ccc4ccccc4c3C2(C)C)C(C)(C)c2ccccc21,108.1*,97.7*,.,-8.6,-6.2,-1.62,.,L major 1uM=100.6*;CHOP inh conf=125.0*
CC(=O)c1ccc2c(c1)C1C(Cl)C(Sc3ccccc3[N+](=O)[O-])CC1C(c1ccccc1[N+](=O)[O-])N2 (centres undefined),3.2,53.6*,36.0,0.9,-1.7,0.847,.,L major 1uM=16.4
COc1ccc(C2(c3cccc(O)c3OC)CCN(C(C)=O)CC2)cc1O,.,.,-10.3,-0.8,-2.3,.,.,
c1ccc(C(OCCN2CCN(c3ncccn3)CC2)c2ccccc2)cc1,.,.,-6.2,2.6,-2.2,.,.,
Cc1cccc(N2C(=O)NC(=O)/C(=C\C=C\c3ccco3)C2=O)c1,17.5,.,-31.7,9.7,2.8,-4.96*,+,
N#CC(C#N)=Cc1ccc(C=C(C#N)C#N)cc1,-31.7,.,.,.,.,-4.3*,?,
C=CCN1C(=O)NC(=O)/C(=C/c2ccc(OC)c(CSc3ccccn3)c2)C1=O,-50.7,-5.0,-0.4,0.4,0.0,-0.747,.,
CN1C[C@H](CNC(=O)OCc2ccccc2)C[C@@H]2c3cccc4c3c(cn4C)C[C@H]21,4.8,69.2*,5.3,1.0,-4.6,-0.196,.,L major 1uM=0.8
Cc1c(C=C2C(=O)NC(=O)NC2=O)c(=O)n(-c2ccccc2)n1C,8.3,1.2,-6.8,1.2,0.5,0.736,.,
O=c1[nH]c2ccccc2n1C1CCN(CCCC(c2ccc(F)cc2)c2ccc(F)cc2)CC1,-0.3,82.5*,42.8,-2.7,-0.3,0.137,.,L major 1uM=8.8;CHOP inh conf=116.9*
Cc1cc(C=C2C(=O)NC(=O)NC2=O)c(C)n1-c1cccnc1,2.9,.,-0.1,1.8,-2.3,-0.732,.,
CC(C)N1C(=O)CC2(CC[N+](C)(CCOC(=O)C(O)(c3ccccc3)c3ccccc3)CC2)C1=O (centres undefined),19.1,93.4*,-12.6,-0.2,3.5,1.62,.,L major 1uM=-3.1
CN1CCCC(C(=O)c2ccc(Cl)cc2)C1 (centres undefined),12.9,44.5,-0.7,-0.5,0.3,-0.66,.,
SMILES,CHOP inhibitor,L major viab,T cruzi repl,UPR CHOP act,UPR XBP1 act,Dynein cargo inh,Dynein inh conf,others
Cc1cc(Oc2cc(NN3CCCCC3)c([N+](=O)[O-])cc2[N+](=O)[O-])ccc1[N+](=O)[O-],.,.,11.9,-1.8,1.3,.,.,
C=C1C[C@@H]2[C@H](CC[C@]3(C)C(=O)CC[C@@H]23)[C@@]2(C)C=CC(=O)C=C12,-2.1,.,-0.1,.,.,.,.,
CN1/C(=C\C=C2C(=O)NC(=O)NC2=O)C(C)(C)c2ccccc21,16.4,2.4,21.0,1.7,5.7,1.66,.,
COc1ccc(Oc2cc(NC(=O)c3nn(C)cc3[N+](=O)[O-])cc([N+](=O)[O-])c2)cc1,-54.2,11.1,-0.7,16.6,1.7,-3.99*,+,
CC(=O)c1ccc2c(c1)C1C(Cl)C(Sc3ccccc3[N+](=O)[O-])CC1C(c1ccccc1)N2 (centres undefined),30.1,19.0,18.2,3.8,2.3,-0.00656,.,
C=CCN1C(=O)/C(=C/c2cc(C)n(-c3cccnc3)c2C)C(=O)NC1=S,-58.4,99.3*,0.7,.,.,-6.46*,i,
Cc1ccc2c(c1)N(C(=O)CCC(=O)N1CCC3(CC1)OCCO3)CCO2,.,.,-6.0,-0.3,-3.0,.,.,
CNc1cc(Cl)c2nonc2c1[N+](=O)[O-],106.9*,74.5*,42.2,.,.,-6.95*,?,
O=C1NC(=O)N(CCc2ccc(F)cc2)C(=O)/C1=C\C=C\c1ccccc1,72.6*,100.5*,.,.,.,-4.08*,+,
COc1cc2[nH]c(C(=O)N3CCC4(CC3)OCCO4)cc2c(OC)c1OC,.,.,-11.9,0.8,-4.7,.,.,
C=CCN1C(=O)NC(=O)/C(=C/C=C/c2ccccc2)C1=O,15.1,99.5*,-20.0,.,.,-4.88*,+,
COC(=O)C1=C(c2ccc(F)cc2F)C[C@@H]2CC[C@H]1N2C(=O)NCc1ccc(C(F)(F)F)cc1,.,.,.,-0.3,-3.3,.,.,
COc1ccc(C(=O)C2CCCN(Cc3ccc(C)s3)C2)c(OC)c1 (centres undefined),25.4,80.5*,15.6,-0.5,-0.6,-0.942,.,L major 1uM=9.6
CN1CCN(c2ccc([N+](=O)[O-])c3no[n+]([O-])c23)CC1,106.8*,.,49.3,.,.,-4.68*,i,
CN1C(=O)/C(=C/C=C/c2ccco2)C(=O)NC1=S,3.0,.,2.3,-0.3,1.3,-0.757,.,
CC(C)(C)c1cc(OC(=O)Cc2ccccc2)ccc1O,.,.,?,0.2,-4.1,.,.,
